Source: ChEMBL document CHEMBL1121923, “N2- and C-7 substituted actinomycin D analogues: synthesis, DNA-binding affinity, and biochemical and biological properties. Structure-activity relationship” (J Med Chem, 1981)
In brackets after ≈: the same amount, converted by molar mass. *1 amine or outer side, *2 acyl side, *3 side chain or, on linkers, in order; H or OH if unused. Where a SMILES comes first, the peptide text is derived from it. Bridges are numbered along the chain shown (N, C = ends). Roman numbers before positions name the chains, in order. [ ]: non-standard residue; d: D form. Actinocin(9to1) = Cc1c2oc3c(C)ccc(C(=O)[*:1])c3nc-2c(C(=O)[*:2])c(N)c1=O; NMeV = CN[C@H](C(=O)O)C(C)C; Sar = CNCC(=O)O

Legend:
CCRF-CEM = assay: In vitro antitumor activity against human lymphoblastic leukemia cells.; type: functional; conditions: read-out: ID50 (the source's name)
Procedure, shortened: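 Human lymphoblastic leukemia CCRF-CEM cells grown in suspension culture; growth inhibition in vitro; ID50 (ng/mL) reported as the 50% inhibitory dose.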

P388 [1] = assay: Percent of increased life span of P388 cells implanted CDF1 male mice; type: functional, Mus musculus
Procedure, shortened: (§1)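 CDF1 male mice, groups of seven, given 10^6 P388 cells ip on day 0; drug ip in 5% DMSO–saline on days 1, 5 and 9; controls received vehicle; range of doses tested, optimal nontoxic dose listed; median survival time; %ILS = (treated − control)/control × 100; average of two or more experiments.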

P388 [2] = assay: Optimal dose for antitumor activity was measured in P388 cells of CDF1 male mice in vivo; Highest dose tested; type: functional, Mus musculus; procedure, shortened: as §1
P388 [3] = assay: Median survival time of the P388 cells implanted CDF1 male mice in vivo; type: functional, Mus musculus; procedure, shortened: as §1
Calf thymus DNA [4] = assay: Apparent number of binding sites per base pairs in DNA; type: nucleic-acid assay; conditions: Bos taurus
Procedure, shortened: (§2)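 Calf thymus DNA; spectral titration; binding isotherms in 0.01 M phosphate buffer, pH 7.0, 20 °C; Kapp (per base pair) and Bapp (drug binding sites per base pair) taken from Scatchard plot.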

Calf thymus DNA [5] = assay: Apparent binding constant calf thymus DNA-drug complex; type: nucleic-acid assay; conditions: Bos taurus; procedure, shortened: as §2
Calf thymus DNA [6] = assay: Apparent number of binding sites per base pairs in DNA; Not measurable; type: nucleic-acid assay; conditions: Bos taurus; procedure, shortened: as §2
P388 [7] = assay: Concentration required for 50% inhibition of incorporation of labeled thymidine by p388 cells for synthesis of DNA (in vitro); e indicates values are high and variable; type: functional, cell-based; conditions: Mus musculus
P388 [8] = assay: Concentration required for 50% inhibition of incorporation of labeled uridine by P388 cells for the synthesis of RNA (in vitro); e indicates values are high and variable; type: functional, cell-based; conditions: Mus musculus
P388 [9] = assay: Optimal dose for antitumor activity was measured in P388 cells of CDF1 male mice in vivo; type: functional, Mus musculus; procedure, shortened: as §1
Bos taurus = species: Bos taurus; assay: Thermal denaturation (deltaTm) of compound against calf thymus DNA was measured; type: ADME; conditions: cattle, in vitro
Procedure, shortened: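 Calf thymus DNA (MW 100 000–500 000) in 0.01 M phosphate, 5 × 10^-3 M EDTA, pH 7.0; drug 7 × 10^-4 M, DNA nucleotide 7 × 10^-3 M; 259 nm absorbance read at 0.25–1.0 °C steps; Tm taken at 50% hyperchromicity; ΔTm = complex Tm minus DNA Tm.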

P388 [10] = assay: Concentration required for 50% inhibition of incorporation of labeled thymidine by p388 cells for synthesis of DNA (in vitro); type: functional; conditions: Mus musculus, read-out: ED50 (the source's name)
P388 [11] = assay: Concentration required for 50% inhibition of incorporation of labeled uridine by P388 cells for the synthesis of RNA (in vitro); type: functional; conditions: Mus musculus, read-out: ED50 (the source's name)

## CCCCCCCOc1cc(C(=O)N[C@@H]2C(=O)N[C@H](C(C)C)C(=O)N3CCC[C@H]3C(=O)N(C)CC(=O)N(C)[C@@H](C(C)C)C(=O)O[C@@H]2C)c2nc3c(C(=O)N[C@@H]4C(=O)N[C@H](C(C)C)C(=O)N5CCC[C@H]5C(=O)N(C)CC(=O)N(C)[C@@H](C(C)C)C(=O)O[C@@H]4C)c(N)c(=O)c(C)c-3oc2c1C
CCRF-CEM
  IC50: 3 µg/mL (≈ 2.19 µM)
P388 [1]
  ILS: 24%
P388 [2]
  Highest dose tested: 0.9 mg/kg
P388 [3]
  MST: 13 days

## Cc1c2oc3c(C)c(O)c(N)c(C(=O)N[C@H]4C(=O)N[C@@H](C(C)C)C(=O)N5CCC[C@H]5C(=O)N(C)CC(=O)N(C)[C@H](C(C)C)C(=O)O[C@H]4C)c3nc-2c(C(=O)N[C@@H]2C(=O)N[C@H](C(C)C)C(=O)N3CCC[C@@H]3C(=O)N(C)CC(=O)N(C)[C@@H](C(C)C)C(=O)O[C@@H]2C)c/c1=N/Cc1ccc(Cl)c(Cl)c1
Calf thymus DNA [4]
  Bapp: 0.058
Calf thymus DNA [5]
  K app: 2.6e+07 M⁻¹

## Cc1c2oc3c(C)c(O)c(N)c(C(=O)N[C@H]4C(=O)N[C@@H](C(C)C)C(=O)N5CCC[C@H]5C(=O)N(C)CC(=O)N(C)[C@H](C(C)C)C(=O)O[C@H]4C)c3nc-2c(C(=O)N[C@@H]2C(=O)N[C@H](C(C)C)C(=O)N3CCC[C@@H]3C(=O)N(C)CC(=O)N(C)[C@@H](C(C)C)C(=O)O[C@@H]2C)c/c1=N/Cc1ccco1
Calf thymus DNA [4]
  Bapp: 0.055
Calf thymus DNA [5]
  K app: 3.8e+06 M⁻¹

## Cc1c2oc3c(C)c(OCc4ccc(Cl)c(Cl)c4)cc(C(=O)N[C@@H]4C(=O)N[C@H](C(C)C)C(=O)N5CCC[C@@H]5C(=O)N(C)CC(=O)N(C)[C@@H](C(C)C)C(=O)O[C@@H]4C)c3nc-2c(C(=O)N[C@H]2C(=O)N[C@@H](C(C)C)C(=O)N3CCC[C@H]3C(=O)N(C)CC(=O)N(C)[C@H](C(C)C)C(=O)O[C@H]2C)c(N)c1=O
Calf thymus DNA [6]
  Bapp: Not measurable
P388 [7]
  ED50: High and variable values
P388 [8]
  ED50: High and variable values
Calf thymus DNA [5]
  K app: 10000 M⁻¹

## Cc1c2oc3c(C)c(O)c(N)c(C(=O)N[C@H]4C(=O)N[C@@H](C(C)C)C(=O)N5CCC[C@H]5C(=O)N(C)CC(=O)N(C)[C@H](C(C)C)C(=O)O[C@H]4C)c3nc-2c(C(=O)N[C@@H]2C(=O)N[C@H](C(C)C)C(=O)N3CCC[C@@H]3C(=O)N(C)CC(=O)N(C)[C@@H](C(C)C)C(=O)O[C@@H]2C)c/c1=N/Cc1cccc(Oc2ccccc2)c1
Calf thymus DNA [4]
  Bapp: 0.055
Calf thymus DNA [5]
  K app: 8.8e+06 M⁻¹

## Cc1c2oc3c(C)c(O)c(N)c(C(=O)N[C@@H]4C(=O)N[C@H](C(C)C)C(=O)N5CCC[C@H]5C(=O)N(C)CC(=O)N(C)[C@@H](C(C)C)C(=O)O[C@H]4C)c3nc-2c(C(=O)N[C@@H]2C(=O)N[C@H](C(C)C)C(=O)N3CCC[C@H]3C(=O)N(C)CC(=O)N(C)[C@@H](C(C)C)C(=O)O[C@H]2C)cc1=N
Calf thymus DNA [4]
  Bapp: 0.121
Calf thymus DNA [5]
  K app: 2.3e+07 M⁻¹

## Cc1c2oc3c(C)c(OCc4ccc(Cl)cc4)cc(C(=O)N[C@@H]4C(=O)N[C@H](C(C)C)C(=O)N5CCC[C@@H]5C(=O)N(C)CC(=O)N(C)[C@@H](C(C)C)C(=O)O[C@@H]4C)c3nc-2c(C(=O)N[C@H]2C(=O)N[C@@H](C(C)C)C(=O)N3CCC[C@H]3C(=O)N(C)CC(=O)N(C)[C@H](C(C)C)C(=O)O[C@H]2C)c(N)c1=O
Calf thymus DNA [6]
  Bapp: Not measurable
P388 [7]
  ED50: High and variable values
P388 [8]
  ED50: High and variable values
Calf thymus DNA [5]
  K app: 100000 M⁻¹

## Cc1c2oc3c(C)ccc(C(=O)N[C@@H]4C(=O)N[C@H](C(C)C)C(=O)N5CCC[C@H]5C(=O)N(C)CC(=O)N(C)[C@@H](C(C)C)C(=O)O[C@@H]4C)c3nc-2c(C(=O)N[C@@H]2C(=O)N[C@H](C(C)C)C(=O)N3CCC[C@H]3C(=O)N(C)CC(=O)N(C)[C@@H](C(C)C)C(=O)O[C@@H]2C)c(N)c1=O [DACTINOMYCIN] (I: T[dV]P[Sar][NMeV] / II: T[dV]P[Sar][NMeV]; ester I:1-I:C, II:1-II:C; linker I:N-II:N via Actinocin(9to1))
CCRF-CEM
  IC50: 0.06 µg/mL (≈ 0.0478 µM)
P388 [9]
  Optimal dose: 0.125 mg/kg
Bos taurus
  Delta Tm: 7.1
P388 [10]
  EC50: 996 nM
P388 [11]
  EC50: 46 nM
Calf thymus DNA [4]
  Bapp: 0.108
P388 [1]
  ILS: 129%
Calf thymus DNA [5]
  K app: 2.3e+07 M⁻¹
P388 [3]
  MST: 24 days

## Cc1c2oc3c(C)c(O)c(N)c(C(=O)N[C@H]4C(=O)N[C@@H](C(C)C)C(=O)N5CCC[C@H]5C(=O)N(C)CC(=O)N(C)[C@H](C(C)C)C(=O)O[C@H]4C)c3nc-2c(C(=O)N[C@@H]2C(=O)N[C@H](C(C)C)C(=O)N3CCC[C@@H]3C(=O)N(C)CC(=O)N(C)[C@@H](C(C)C)C(=O)O[C@@H]2C)cc1=O
Calf thymus DNA [4]
  Bapp: 0.1
Calf thymus DNA [5]
  K app: 3.2e+07 M⁻¹
